From ChEMBL document CHEMBL4330143, “Maximizing ER-α Degradation Maximizes Activity in a Tamoxifen-Resistant Breast Cancer Model: Identification of GDC-0927” (ACS Med Chem Lett, 2019)
Calls of active or inactive are those of the source. The calls are words filed in the database; no cut-off is given here.

Tests used:
[1] = biological target: T1, Progesterone receptor (Homo sapiens) (UniProt P06401); assay: Agonist activity at PR-A (unknown origin) by transcriptional reporter assay
T1 sequence (whole entry): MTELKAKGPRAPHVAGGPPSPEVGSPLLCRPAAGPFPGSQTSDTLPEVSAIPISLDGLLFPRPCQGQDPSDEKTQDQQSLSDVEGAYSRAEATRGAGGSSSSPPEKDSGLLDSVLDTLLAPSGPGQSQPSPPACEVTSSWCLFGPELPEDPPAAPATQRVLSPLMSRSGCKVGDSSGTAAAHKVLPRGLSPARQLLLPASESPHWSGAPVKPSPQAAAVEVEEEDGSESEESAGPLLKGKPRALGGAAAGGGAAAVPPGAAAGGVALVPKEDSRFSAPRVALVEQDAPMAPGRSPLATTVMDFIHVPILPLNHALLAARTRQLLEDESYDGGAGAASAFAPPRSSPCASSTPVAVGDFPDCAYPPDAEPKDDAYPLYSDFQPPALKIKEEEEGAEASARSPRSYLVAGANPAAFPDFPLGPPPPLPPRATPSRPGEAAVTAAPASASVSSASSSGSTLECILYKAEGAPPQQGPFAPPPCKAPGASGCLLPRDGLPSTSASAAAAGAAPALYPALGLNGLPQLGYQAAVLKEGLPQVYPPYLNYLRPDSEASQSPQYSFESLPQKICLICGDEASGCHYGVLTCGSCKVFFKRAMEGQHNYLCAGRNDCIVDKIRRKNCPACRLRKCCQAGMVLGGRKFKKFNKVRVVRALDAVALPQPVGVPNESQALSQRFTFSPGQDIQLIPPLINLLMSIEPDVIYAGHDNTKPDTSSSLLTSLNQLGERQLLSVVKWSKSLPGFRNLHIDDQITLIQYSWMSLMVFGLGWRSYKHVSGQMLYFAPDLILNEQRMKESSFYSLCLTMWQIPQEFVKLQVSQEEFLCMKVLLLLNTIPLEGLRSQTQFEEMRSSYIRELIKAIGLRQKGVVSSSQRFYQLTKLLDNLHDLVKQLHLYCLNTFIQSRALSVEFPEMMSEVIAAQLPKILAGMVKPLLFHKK

Cytochrome P450 1A2 = biological target: T2, Cytochrome P450 1A2 (Homo sapiens, UniProt P05177); assay: Competitive inhibition of CYP1A2 (unknown origin); type: ADME
T2 sequence (P05177 whole entry): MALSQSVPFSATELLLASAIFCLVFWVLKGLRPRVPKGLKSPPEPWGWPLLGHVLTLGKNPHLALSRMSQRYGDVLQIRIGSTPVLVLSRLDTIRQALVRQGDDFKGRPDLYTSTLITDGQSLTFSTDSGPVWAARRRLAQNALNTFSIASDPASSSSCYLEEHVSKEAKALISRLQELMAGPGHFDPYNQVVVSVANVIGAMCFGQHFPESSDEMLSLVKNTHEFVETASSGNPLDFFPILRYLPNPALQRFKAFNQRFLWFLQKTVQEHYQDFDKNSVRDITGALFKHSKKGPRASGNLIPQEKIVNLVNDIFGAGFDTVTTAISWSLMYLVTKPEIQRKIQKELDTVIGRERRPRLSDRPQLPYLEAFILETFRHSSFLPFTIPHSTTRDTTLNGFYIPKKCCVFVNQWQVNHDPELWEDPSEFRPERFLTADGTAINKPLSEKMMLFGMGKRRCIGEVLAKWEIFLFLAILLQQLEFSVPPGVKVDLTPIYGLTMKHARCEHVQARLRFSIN

[2] = Clearance in rat at 10 mg/kg, po daily for 3 days measured on day 3 post last dose; type: ADME, organism-based; details: in vivo
[3] = biological target: Sodium-dependent dopamine transporter (Homo sapiens, UniProt Q01959); assay: Inhibition of dopamine transporter (unknown origin)
Sodium-dependent dopamine transporter, sequence (Q01959 whole entry): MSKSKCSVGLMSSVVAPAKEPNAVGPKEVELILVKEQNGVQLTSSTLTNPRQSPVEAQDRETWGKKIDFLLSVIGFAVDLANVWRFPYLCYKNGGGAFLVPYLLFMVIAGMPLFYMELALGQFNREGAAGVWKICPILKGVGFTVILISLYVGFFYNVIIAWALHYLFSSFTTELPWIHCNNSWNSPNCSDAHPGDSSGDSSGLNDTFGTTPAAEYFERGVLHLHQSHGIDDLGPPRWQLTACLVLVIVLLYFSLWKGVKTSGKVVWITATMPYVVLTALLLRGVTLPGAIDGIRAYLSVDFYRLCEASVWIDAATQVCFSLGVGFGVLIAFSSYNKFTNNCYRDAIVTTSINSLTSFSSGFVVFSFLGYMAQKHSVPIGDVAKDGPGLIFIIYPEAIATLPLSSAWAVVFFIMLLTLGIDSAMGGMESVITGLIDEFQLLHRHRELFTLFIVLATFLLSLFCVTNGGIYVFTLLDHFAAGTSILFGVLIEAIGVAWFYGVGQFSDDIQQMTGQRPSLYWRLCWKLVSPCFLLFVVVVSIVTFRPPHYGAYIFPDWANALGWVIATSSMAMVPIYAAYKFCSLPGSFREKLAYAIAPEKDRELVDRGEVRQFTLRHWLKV
In short: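 Cell-based functional follow-up assay, done after hits in a radioligand binding panel run under protein-free conditions. Value reported as IC50.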

MCF7 = assay: Antiproliferative activity against human MCF7 cells after 5 days by CellTiter-Glo assay; details: MCF7, 120 h
[4] = Genotoxicity in Salmonella typhimurium TA100 by Ames test; type: toxicity; details: salmonella enterica subsp. enterica serovar […]
Cytochrome P450 3A4 = Cytochrome P450 3A4 (Homo sapiens, UniProt P08684); assay: Competitive inhibition of CYP3A4 (unknown origin); type: ADME
Cytochrome P450 3A4, sequence (P08684 whole entry): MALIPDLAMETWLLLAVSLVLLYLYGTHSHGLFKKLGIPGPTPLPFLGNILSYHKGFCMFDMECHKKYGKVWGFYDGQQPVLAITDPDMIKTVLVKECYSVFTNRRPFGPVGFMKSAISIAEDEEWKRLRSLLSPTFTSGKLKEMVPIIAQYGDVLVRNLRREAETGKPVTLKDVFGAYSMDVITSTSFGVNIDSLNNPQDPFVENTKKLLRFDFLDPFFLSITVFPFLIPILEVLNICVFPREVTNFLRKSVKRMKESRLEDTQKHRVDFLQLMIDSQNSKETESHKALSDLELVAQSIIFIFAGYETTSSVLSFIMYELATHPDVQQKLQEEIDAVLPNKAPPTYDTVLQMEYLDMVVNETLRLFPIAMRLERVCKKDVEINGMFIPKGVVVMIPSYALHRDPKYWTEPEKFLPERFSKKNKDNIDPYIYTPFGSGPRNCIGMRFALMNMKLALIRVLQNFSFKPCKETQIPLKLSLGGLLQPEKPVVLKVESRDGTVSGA

[5] = biological target: T1, Progesterone receptor (Homo sapiens); assay: Antagonist activity at PR-A (unknown origin) by transcriptional reporter assay
Cytochrome P450 2C8 = biological target: T3, Cytochrome P450 2C8 (Homo sapiens, UniProt P10632); assay: Inhibition of CYP2C8 (unknown origin); type: ADME
T3 sequence (P10632 whole entry): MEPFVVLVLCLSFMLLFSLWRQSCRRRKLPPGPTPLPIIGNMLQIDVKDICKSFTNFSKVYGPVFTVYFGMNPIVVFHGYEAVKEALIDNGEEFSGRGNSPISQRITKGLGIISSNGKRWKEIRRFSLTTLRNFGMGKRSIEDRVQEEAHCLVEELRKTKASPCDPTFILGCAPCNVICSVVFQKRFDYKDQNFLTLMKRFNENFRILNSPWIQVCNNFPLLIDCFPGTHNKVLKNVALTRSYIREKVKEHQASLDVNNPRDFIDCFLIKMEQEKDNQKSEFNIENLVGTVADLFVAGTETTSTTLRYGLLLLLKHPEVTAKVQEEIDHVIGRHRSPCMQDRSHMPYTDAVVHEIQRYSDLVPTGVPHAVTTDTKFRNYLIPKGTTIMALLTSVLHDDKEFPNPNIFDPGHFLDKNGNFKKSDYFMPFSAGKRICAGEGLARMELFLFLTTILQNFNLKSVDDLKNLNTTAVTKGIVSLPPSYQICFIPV

CC1=C(c2cccc(O)c2)[C@H](c2ccc(OCCN3CC(CF)C3)cc2)Oc2ccc(O)cc21
Activity [1]: inactive | IC50 (Cytochrome P450 1A2): > 10000 nM | CL/F [2]: > 60 mL/min/kg | IC50 [3]: 390 nM | IC50 (MCF7): 0.1 nM | Activity [4]: Non-Toxic | IC50 (Cytochrome P450 3A4): > 10000 nM | inhibition [5]: inactive | IC50 (Cytochrome P450 2C8): 3000 nM
